Series [1] has as its system BV-2 (Mus musculus). The series is described as follows: Antiinflammatory activity in mouse BV-2 cells assessed as inhibition of LPS-induced TNF-alpha production pre-incubated for 1 hr before LPS stimulation for 23 hrs by ELISA method.
Series [2] can be described thus: Toxicity in CD1 mouse primary cortical neurons assessed as effect on cell viability at 50 nM incubated for 24 hrs by CCK8 assay. Particulars: read-out: Activity. The format is cell-based, Cortical neurone. The gist of the method:
(§1)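 Primary cortical neuron cultures were exposed to compound alone at the stated concentration. Viability was measured by CCK8 and expressed as the percentage reduction in viable cells.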
Background: Tetrazolium assays rely on reduction of a dye to a coloured formazan, in cell work by metabolically active cells.

The nature of series [3]: Stability in neurobasal cell culture medium supplemented with B-27 and N2 assessed as compound hydrolysis by LC-HR MS method. The format is physicochemical. Particulars: read-out: Drug degradation. The method in brief: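 Compound was incubated in neurobasal culture medium containing B-27 and N2 at 37 °C for 24 h, with no enzyme present. The remaining compound concentration was then quantified by LC-HRMS.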

Series [4] can be described thus: Toxicity in CD1 mouse primary cortical neurons assessed as effect on cell viability at 100 nM incubated for 24 hrs by CCK8 assay. The format is cell-based, Cortical neurone. Particulars: read-out: Activity. The gist of the method:
as §1

A short description of series [5]: Toxicity in CD1 mouse primary cortical neurons assessed as effect on cell viability at 25 nM incubated for 24 hrs by CCK8 assay. The format is cell-based, Cortical neurone. Particulars: read-out: Activity. The gist of the method: as §1
Series [6] relates to Cortical neurone. The series is described as follows: Neuroprotective activity against amyloid beta (1 to 42) peptide-induced cytotoxicty in CD1 mouse primary cortical neurons assessed as increase in cell viability at 0.01 nM pre-incubated for 1 hr before amyloid beta (1 to 42) addition and measured after 24 hrs by CCK8 assay. Type of series: functional.
In series [7] the test system is Cortical neurone. The series is described as follows: Neuroprotective activity against amyloid beta (1 to 42) peptide-induced cytotoxicty in CD1 mouse primary cortical neurons assessed as increase in cell viability at 0.01 to 1 nM pre-incubated for 1 hr before amyloid beta (1 to 42) addition and measured after 24 hrs by CCK8 assay. The format is functional.
Series [8] deals with Cortical neurone. The series is described as follows: Toxicity in CD1 mouse primary cortical neurons assessed as effect on cell viability at 0.01 to 1 uM incubated for 24 hrs by CCK8 assay. Type of series: cell-based. The gist of the method: (§2)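 Primary cortical neuron cultures were given compound alone across a concentration range, without Aβ. Cell viability was measured by CCK8 and expressed as percent reduction in viable cells. Data are mean ± SD of three independent experiments.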

Series [9] concerns Cortical neurone. The experiment in a line: Neuroprotective activity against amyloid beta (1 to 42) peptide-induced cytotoxicty in CD1 mouse primary cortical neurons assessed as increase in cell viability at 0.1 to 10 uM pre-incubated for 1 hr before amyloid beta (1 to 42) addition and measured after 24 hrs by CCK8 assay. The format is functional, cell-based.
The subject of series [10] is BV-2 (Mus musculus). The experiment in a line: Antiinflammatory activity in mouse BV-2 cells assessed as inhibition of LPS-induced TNF-alpha production at 10 to 1000 nM pre-incubated for 1 hr before LPS stimulation for 23 hrs by ELISA method.
Series [11] concerns Cortical neurone. The series is described as follows: Neuroprotective activity against amyloid beta (1 to 42) peptide-induced cytotoxicty in CD1 mouse primary cortical neurons assessed as increase in cell viability at 1 to 10 nM pre-incubated for 1 hr before amyloid beta (1 to 42) addition and measured after 24 hrs by CCK8 assay. The format is functional, cell-based.
A short description of series [12]: Toxicity in African green monkey CV1 cells assessed as effect on cell viability incubated for 24 hrs by CCK8 assay.
The subject of series [13] is BV-2 (Mus musculus). The series is described as follows: Antiinflammatory activity in mouse BV-2 cells assessed as inhibition of LPS-induced TNF-alpha production at 20 nM pre-incubated for 1 hr before LPS stimulation for 23 hrs by ELISA method. (In general: An ELISA detects its analyte on a solid surface through an enzyme-linked reagent.)
Series [14] deals with Cortical neurone. The experiment in a line: Toxicity in CD1 mouse primary cortical neurons assessed as effect on cell viability at 1000 nM incubated for 24 hrs by CCK8 assay. Particulars: 1 µM. Type of series: cell-based. The method in brief:
as §2

Series [15] concerns Cortical neurone. The series is described as follows: Neuroprotective activity against amyloid beta (1 to 42) peptide-induced cytotoxicty in CD1 mouse primary cortical neurons assessed as increase in cell viability at 100 to 1000 nM pre-incubated for 1 hr before amyloid beta (1 to 42) addition and measured after 24 hrs by CCK8 assay. Type of series: functional, cell-based.
Series [16] deals with BV-2 (Mus musculus). The series is described as follows: Antiinflammatory activity in mouse BV-2 cells assessed as inhibition of LPS-induced TNF-alpha production at 10 nM pre-incubated for 1 hr before LPS stimulation for 23 hrs by ELISA method.
Series [17] has as its system Cortical neurone. The series is described as follows: Toxicity in CD1 mouse primary cortical neurons assessed as effect on cell viability at =< 10 nM incubated for 24 hrs by CCK8 assay. Type of series: cell-based. The gist of the method:
as §2

The source made the active and inactive calls. No cut-off for these calls is given here.

Broadly, the inhibition is the share of the control response that was lost under treatment.

Consider `CC(C)[C@]12O[C@H]1[C@@H]1O[C@]13[C@]1(O[C@H]1C[C@H]1C4=C(CC[C@@]13C)C(=O)OC4)[C@@H]2O` [TRIPTOLIDE], for which the results for the Activity result in series [1], in series [6] and in [7] were “Dose-dependent effect”, 100% and 100%, respectively. In series [2], the viability at 24 h, 0.05 µM was 62.8%. Also, in series [3], the degraded came to 13%. The viability at 24 h, 0.1 µM in [4] was 76.5%. In series [5], the viability at 24 h, 0.025 µM came out at 27.2%.
As for `CC(C)[C@]1(O)[C@H](O)[C@@H]2O[C@]23[C@]2(O[C@H]2C[C@H]2C4=C(CC[C@@]23C)C(=O)OC4)[C@@H]1O`, in [8], the Activity entry is given as “Non-Toxic”. For the same compound, the result in series [9] was Active.
The corresponding values for `CC(C)[C@]1(O)[C@H](F)[C@@H]2O[C@]23[C@]2(O[C@H]2C[C@H]2C4=C(CC[C@@]23C)C(=O)OC4)[C@@H]1O` are “Non-Toxic” and “Active”.
In the case of `CC(C)C1=C[C@@H]2O[C@@]23[C@@]2(C)CCC4=C(COC4=O)[C@@H]2C[C@@H]2O[C@@]23C1=O`, the Activity result is “Dose-dependent effect” in series [1], “Non-Toxic” in [8] and “Non-Toxic” in series [12]. Also, the outcome in series [10] was inactive. Further, the result in [11] was Active.
Regarding `CC(C)[C@]12O[C@H]1[C@@H]1O[C@]13[C@]1(O[C@H]1C[C@H]1C4=C(CC[C@@]13C)C(=O)OC4)[C@H]2F`, the inhibition at 0.02 µM in [13] is 100%. Further, the Activity result is “Dose-dependent effect” in series [1] and “Non-Toxic” in series [12]. Also, in series [7], the result was inactive.
`CC(C)[C@]12O[C@H]1[C@@H]1O[C@]13[C@]1(O[C@H]1C[C@H]1C4=C(CC[C@@]13C)C(=O)OC4)[C@@H]2OC(=O)NC(C)(C)C`: in series [14], the Activity result is reported as “Toxic”. The result in series [15] was inactive.
For `CC(C)[C@]12O[C@H]1[C@@H]1O[C@]13[C@]1(O[C@H]1C[C@H]1C4=C(CC[C@@]13C)C(=O)OC4)[C@@H]2OC(=O)NC12CC3CC(C)(CC(C)(C3)C1)C2`, the Activity result is “Dose-dependent effect” in series [1]; “Non-Toxic” in series [17]; 100% in series [6]; “Non-Toxic” in series [12]; “Dose-dependent effect” in series [7]. For the same compound, the inhibition at 0.01 µM in series [16] was determined as 100%. For the same compound, in [2], the viability at 24 h, 0.05 µM stood at 32.8%. Moreover, in [3], the degraded was 13%. Also, the viability at 24 h, 0.1 µM in [4] was 73.5%. In addition, the viability at 24 h, 0.025 µM in series [5] was 7.7%.
Take `CC(C)[C@]12O[C@H]1[C@@H]1O[C@@]13[C@@]1(C)CCC4=C(COC4=O)[C@@H]1C[C@@H]1O[C@@]13C2=O` [TRIPTONIDE]: in [13], the inhibition at 0.02 µM amounted to 100%. Also, the result in series [9] was inactive. Besides, the Activity entry in series [12] is “Non-Toxic”.
Turning to `CC(C)[C@]12O[C@H]1[C@@H]1O[C@@]13[C@@]1(C)CCC4=C(COC4=O)[C@@H]1CC[C@@]3(O)[C@@H]2O`, the Activity entry in series [8] and in [12] was “Non-Toxic” each time. The outcome in [11] was Active.

(Values after ChEMBL document CHEMBL4184223 (Bioorg Med Chem Lett, 2018).)
